Experimental data reported in ChEMBL document CHEMBL3853352, “Anti-tubercular activities of 5,6,7,8-tetrahydrobenzo[4,5]thieno[2,3-d]pyrimidin-4-amine analogues endowed with high activity toward non-replicative Mycobacterium tuberculosis” (Bioorg Med Chem, 2016).
In brackets after ≈: the same amount, converted by molar mass.

How the values were obtained:
[1] = Cytotoxicity against mouse RAW264.7 cells assessed as inhibition of cell proliferation at 50 ug/ml after 48 hrs by MTT assay; type: toxicity
In short: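 RAW 264.7 mouse macrophages grown in RPMI with 10% FBS and penicillin/streptomycin, then seeded at about 5000 cells/well on poly-L-lysine-coated plates. Pre-incubated 24 h at 37 °C, 5% CO2, then exposed to compound for 48 h. MTT (0.5 mg/ml) added for 3 h and formazan read at 595 nm.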

[2] = system: Mycobacterium tuberculosis; test: Binding affinity to Mycobacterium tuberculosis ADH assessed as change in melting temperature by Sypro orange dye based differential scanning fluorimetry
In short: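 Thermal shift assay on Mtb L-AlaDH (100 µg/ml, 10 µl) in 100 mM HEPES-NaOH pH 7.8 with 6 µl of 15× Sypro Orange; compounds added in <10% DMSO. Samples equilibrated 3 min at 25 °C, then ramped to 95 °C in 0.1 °C steps. Tm taken as the lowest point of the first-derivative plot; shift measured against the native protein.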

[3] = system: Mycobacterium tuberculosis; test: Antimycobacterial activity against Mycobacterium tuberculosis H37Rv after 7 days by MABA; type: functional; settings: 168 h
In short: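 M. tuberculosis H37Rv inoculum taken from fresh LJ medium, resuspended in 7H9-S (7H9, 0.1% casitone, 0.5% glycerol, OADC), adjusted to McFarland No. 1 and diluted 1:20. Serial two-fold drug dilutions in 7H9-S, with growth and sterile controls. Incubated 7 days at 37 °C in normal atmosphere, then alamar blue added and incubated overnight. MIC = lowest concentration preventing the blue-to-pink change.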

[4] = Inhibition of Mycobacterium tuberculosis ADH assessed as decrease in conversion of L-alanine to pyruvate by measuring NADH by spectrophotometry; parameters: species or system Mycobacterium tuberculosis H37Rv
In short: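 Mtb L-AlaDH oxidative deamination of L-alanine to pyruvate at 37 °C. NADH formation read at 340 nm. Compounds tested from 25 µM to 0.5 µM. Background read from the reaction mixture without enzyme. IC50 values calculated from the concentration series.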

[5] = system: Mycobacterium tuberculosis; test: Antimycobacterial activity against dormant stage of Mycobacterium tuberculosis H37Rv assessed as reduction in bacterial growth under nutrient starved conditions at 10 ug/ml for 7 days measured after 28 days; type: functional
In short: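 H37Rv grown in 7H9/OADC, washed twice and resuspended in PBS, then held in sealed bottles at 37 °C for 6 weeks. Starved cultures exposed to compound at 10 ug/ml for 7 days. Cells diluted 10-fold serially to 10^-6 in 7H9/OADC and plated in triplicate. Incubated 28 days at 37 °C without agitation; wells with visible growth scored positive and MPN calculated.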

[6] = system: Mycobacterium tuberculosis H37Rv; test: Inhibition of Mycobacterium tuberculosis ADH assessed as decrease in conversion of L-alanine to pyruvate at 25 uM by measuring NADH by spectrophotometry
[7] = biological target: T1, L-lysine-epsilon aminotransferase (Mycobacterium tuberculosis) (UniProt P9WQ77); test: Inhibition of Mycobacterium tuberculosis LAT at 25 uM
T1 sequence (whole entry): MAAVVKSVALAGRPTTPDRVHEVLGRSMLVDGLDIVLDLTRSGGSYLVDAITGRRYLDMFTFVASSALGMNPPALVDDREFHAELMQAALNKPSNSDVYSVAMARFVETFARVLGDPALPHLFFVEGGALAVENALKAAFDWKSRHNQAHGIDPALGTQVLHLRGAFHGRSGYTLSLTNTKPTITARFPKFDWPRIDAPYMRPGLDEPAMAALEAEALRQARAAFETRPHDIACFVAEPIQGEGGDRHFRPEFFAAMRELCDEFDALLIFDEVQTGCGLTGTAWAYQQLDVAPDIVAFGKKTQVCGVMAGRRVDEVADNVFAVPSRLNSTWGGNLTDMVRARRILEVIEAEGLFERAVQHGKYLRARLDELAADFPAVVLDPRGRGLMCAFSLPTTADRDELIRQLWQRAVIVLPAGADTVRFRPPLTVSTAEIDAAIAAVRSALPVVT

[8] = system: Mycobacterium tuberculosis; test: Antimycobacterial activity against Mycobacterium tuberculosis H37Rv after 6 days by resazurin assay; type: functional; settings: 144 h

| SMILES | inhibition at 48 h, 50 ug/ml [1] | ΔTm [2] | MIC [3] | IC50 [4] | fold change (FC) [5] | inhibition [6] | inhibition [7] | MIC [8] |
| --- | --- | --- | --- | --- | --- | --- | --- | --- |
| CCc1nc(NCCc2ccccc2)c2c3c(sc2n1)CCCC3 | 25.2% | 1.4 °C | 37 µM (≈ 12.5 µg/mL) | 1.82 µM | >1 | 50% | < 50% |  |
| Cc1cccc(-c2nc(Nc3ccncn3)c3c(C)csc3n2)n1 |  |  |  |  |  |  |  | 0.76 µM (≈ 0.254 µg/mL) |
| COc1ccc(Nc2nc(-c3ccccc3)nc3sc4c(c23)CCCC4)cc1 | 28.2% |  | 16.1 µM (≈ 6.25 µg/mL) | 8.72 µM | >1 | 50% | < 50% |  |
| CCc1nc(Nc2ccc(Cl)cc2)c2c3c(sc2n1)CCCC3 | 15.6% |  | 18.2 µM (≈ 6.25 µg/mL) | 4.94 µM | >1 | 50% | < 50% |  |
| Brc1ccc(Nc2nc(-c3ccccc3)nc3sc4c(c23)CCCC4)cc1 | 20.4% |  | 28.6 µM (≈ 12.5 µg/mL) | 8.7 µM | >1 | 50% | < 50% |  |
